Converted amounts (≈) assume the structure as drawn.
Tests used:
[1] = test system: Mycobacterium tuberculosis; assay: Antitubercular activity against wild type Mycobacterium tuberculosis HN878 assessed as bacterial growth inhibition measured after 5 days by serial dilution method; type: functional; details: HN878, 120 h, time 5 day
Summary of the method: (§1)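 Strains grown in Middlebrook 7H9 with OADC supplement and 0.05% w/v Tween 80. Compounds tested as 10-point 2-fold serial dilutions. Growth read as OD590 after 5 days in 7H9-OADC-Tw. Levenberg-Marquardt curve fitting gave MIC90, the concentration inhibiting growth by 90% relative to controls. Run in triplicate.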

[2] = test system: Mycobacterium tuberculosis; assay: Antitubercular activity against wild type Mycobacterium tuberculosis H37Rv ATCC 25618 assessed as bacterial growth inhibition measured after 5 days by serial dilution method; type: functional; details: H37Rv ATCC 25618, 120 h, time 5 day; summary of the method: as §1

SMILES | MIC90 [1] | MIC90 [2]
CO[C@H]1/C=C/O[C@@]2(C)Oc3c(C)c(O)c4c(O)c(c(CNCCc5ccc(O)cc5)c(O)c4c3C2=O)NC(=O)/C(C)=C\C=C\[C@H](C)[C@H](O)[C@@H](C)[C@@H](O)[C@@H](C)[C@H](OC(C)=O)[C@@H]1C | 0.22 µM (≈ 0.186 µg/mL) | 0.066 µM (≈ 0.0559 µg/mL)
CO[C@H]1/C=C/O[C@@]2(C)Oc3c(C)c(O)c4c(O)c(c(CNCc5ccc(S(C)(=O)=O)cc5)c(O)c4c3C2=O)NC(=O)/C(C)=C\C=C\[C@H](C)[C@H](O)[C@@H](C)[C@@H](O)[C@@H](C)[C@H](OC(C)=O)[C@@H]1C | 0.096 µM (≈ 0.0859 µg/mL) | 0.039 µM (≈ 0.0349 µg/mL)
CO[C@H]1/C=C/O[C@@]2(C)Oc3c(C)c(O)c4c(O)c(c(CNCCc5c[nH]c6ccccc56)c(O)c4c3C2=O)NC(=O)/C(C)=C\C=C\[C@H](C)[C@H](O)[C@@H](C)[C@@H](O)[C@@H](C)[C@H](OC(C)=O)[C@@H]1C | 0.39 µM (≈ 0.339 µg/mL) | 0.039 µM (≈ 0.0339 µg/mL)
CO[C@H]1/C=C/O[C@@]2(C)Oc3c(C)c(O)c4c(O)c(c(CNCc5ccco5)c(O)c4c3C2=O)NC(=O)/C(C)=C\C=C\[C@H](C)[C@H](O)[C@@H](C)[C@@H](O)[C@@H](C)[C@H](OC(C)=O)[C@@H]1C | 0.45 µM (≈ 0.363 µg/mL) | 0.09 µM (≈ 0.0726 µg/mL)
CO[C@H]1/C=C/O[C@@]2(C)Oc3c(C)c(O)c4c(O)c(c(CN5CCN(CCO)CC5)c(O)c4c3C2=O)NC(=O)/C(C)=C\C=C\[C@H](C)[C@H](O)[C@@H](C)[C@@H](O)[C@@H](C)[C@H](OC(C)=O)[C@@H]1C | 0.07 µM (≈ 0.0588 µg/mL) | 0.034 µM (≈ 0.0286 µg/mL)
NNC(=O)c1ccncc1 [ISONIAZID] | 0.29 µM (≈ 0.0398 µg/mL) | 0.28 µM (≈ 0.0384 µg/mL)
CO[C@H]1/C=C/O[C@@]2(C)Oc3c(C)c(O)c4c(O)c(c(CNCc5cccs5)c(O)c4c3C2=O)NC(=O)/C(C)=C\C=C\[C@H](C)[C@H](O)[C@@H](C)[C@@H](O)[C@@H](C)[C@H](OC(C)=O)[C@@H]1C | 0.2 µM (≈ 0.165 µg/mL) | 0.082 µM (≈ 0.0675 µg/mL)
CO[C@H]1/C=C/O[C@@]2(C)Oc3c(C)c(O)c4c(O)c(c(/C=N/N5CCN(C)CC5)c(O)c4c3C2=O)NC(=O)/C(C)=C\C=C\[C@H](C)[C@H](O)[C@@H](C)[C@@H](O)[C@@H](C)[C@H](OC(C)=O)[C@@H]1C [RIFAMPIN] | 0.02 µM (≈ 0.0165 µg/mL) | 0.0045 µM (≈ 0.0037 µg/mL)
CO[C@H]1/C=C/O[C@@]2(C)Oc3c(C)c(O)c4c(O)c(c(CNCc5ccccc5)c(O)c4c3C2=O)NC(=O)/C(C)=C\C=C\[C@H](C)[C@H](O)[C@@H](C)[C@@H](O)[C@@H](C)[C@H](OC(C)=O)[C@@H]1C |  | 0.097 µM (≈ 0.0792 µg/mL)
CO[C@H]1/C=C/O[C@@]2(C)Oc3c(C)c(O)c4c(O)c(c(CNCc5ccncc5)c(O)c4c3C2=O)NC(=O)/C(C)=C\C=C\[C@H](C)[C@H](O)[C@@H](C)[C@@H](O)[C@@H](C)[C@H](OC(C)=O)[C@@H]1C | 0.31 µM (≈ 0.254 µg/mL) | 0.075 µM (≈ 0.0613 µg/mL)
COC(=O)c1ccc(CNCc2c3c(O)c4c(O)c(C)c5c(c4c2O)C(=O)[C@@](C)(O/C=C/[C@H](OC)[C@@H](C)[C@@H](OC(C)=O)[C@H](C)[C@H](O)[C@H](C)[C@@H](O)[C@@H](C)/C=C/C=C(/C)C(=O)N3)O5)cc1 | 0.53 µM (≈ 0.464 µg/mL) | 0.12 µM (≈ 0.105 µg/mL)

From ChEMBL document CHEMBL5055637, “Novel C-3-(N-alkyl-aryl)-aminomethyl rifamycin SV derivatives exhibit activity against rifampicin-resistant Mycobacterium tuberculosis RpoBS522L strain and display a different binding mode at the RNAP β-subunit site compared to rifampicin” (2021)
